From ChEMBL document CHEMBL1153229, “The first synthetic agonists of FFA2: Discovery and SAR of phenylacetamides as allosteric modulators” (Bioorg Med Chem Lett, 2010) come the findings set out here.

Structures are written as SMILES. Active and inactive are the calls of the source. No cut-off for these calls is given here.

Data set [1] addresses T1, Free fatty acid receptor 2 (Homo sapiens, UniProt O15552).
T1 sequence (O15552 whole entry): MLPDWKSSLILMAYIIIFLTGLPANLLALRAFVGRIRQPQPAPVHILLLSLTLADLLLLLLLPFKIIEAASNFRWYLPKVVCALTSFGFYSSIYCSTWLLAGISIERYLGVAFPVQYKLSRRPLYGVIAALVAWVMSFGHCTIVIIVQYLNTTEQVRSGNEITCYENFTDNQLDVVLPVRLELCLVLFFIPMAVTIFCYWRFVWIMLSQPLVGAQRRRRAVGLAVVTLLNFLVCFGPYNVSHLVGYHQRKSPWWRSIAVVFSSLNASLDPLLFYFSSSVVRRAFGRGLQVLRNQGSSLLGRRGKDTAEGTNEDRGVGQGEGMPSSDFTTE
Nature of the data set: Agonist activity at human FFA2 receptor expressed in CHO cells assessed as inhibition of forskolin-induced cAMP production. It is filed as functional, cell-based. Put shortly:
(§1)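 Suspended cells, 10,000 per well, in Hank's balanced salt solution with 25 mM HEPES and 0.01% (w/v) BSA. Stimulated with forskolin (5 μM final) plus serially diluted test ligands, room temperature for 30 min. Antibody and lysis reagents then added, followed by overnight dark incubation with detection solution. Luminescence read (RLU). Efficacy expressed relative to acetate. Means of four experiments.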
Background: Cyclic AMP is a second messenger, typically raised through Gs and lowered through Gi signalling.

Data set [2] deals with Rattus norvegicus. Nature of the data set: Clearance in Sprague-Dawley rat at 0.5 mg/kg, iv. Further details: dose 0.5 mg/kg, route intravenous. It is filed as ADME, organism-based. Conditions: in vivo. The gist of the method: (§2)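 Male Sprague-Dawley rats dosed 0.5 mg/kg iv.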
For data set [3], the system named is Rattus norvegicus. Kind of data set: AUC in Sprague-Dawley rat at 0.5 mg/kg, iv. The class given is ADME, organism-based, Plasma. Further details: dose 0.5 mg/kg, route intravenous. As to conditions: in vivo. The gist of the method:
as §2

Data set [4] can be described thus: Mean residence time in Sprague-Dawley rat at 0.5 mg/kg, iv. The class given is ADME, organism-based. As to conditions: in vivo. Further details: dose 0.5 mg/kg, route intravenous. Put shortly:
as §2

Data set [5] in a line: Cmax in mouse at 5 mg/kg, po. Further details: dose 5 mg/kg, route oral. Conditions: in vivo. It is filed as ADME, organism-based.
Data set [6] can be described thus: AUC in mouse at 5 mg/kg, po. On the set-up: dose 5 mg/kg, route oral. It is filed as ADME, organism-based. As to conditions: plasma.
The nature of data set [7]: Mean residence time in mouse at 5 mg/kg, po. As to conditions: in vivo. It is filed as ADME, organism-based. On the set-up: dose 5 mg/kg, route oral.
Data set [8] in a line: Tmax in mouse at 5 mg/kg, po. The class given is ADME, organism-based. Further details: dose 5 mg/kg, route oral. Conditions: in vivo.
Data set [9] has as its target T2, Free fatty acid receptor 2 (Mus musculus) (UniProt Q8VCK6).
T2 sequence (whole entry): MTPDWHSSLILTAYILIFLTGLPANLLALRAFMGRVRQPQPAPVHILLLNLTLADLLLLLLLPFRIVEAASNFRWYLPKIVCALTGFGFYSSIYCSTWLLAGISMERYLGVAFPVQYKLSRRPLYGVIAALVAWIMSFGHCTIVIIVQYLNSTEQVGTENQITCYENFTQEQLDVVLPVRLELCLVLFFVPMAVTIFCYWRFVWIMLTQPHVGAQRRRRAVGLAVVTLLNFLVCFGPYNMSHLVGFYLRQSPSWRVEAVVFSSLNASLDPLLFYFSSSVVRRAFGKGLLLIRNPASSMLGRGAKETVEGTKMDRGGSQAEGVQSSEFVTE
Nature of the data set: Agonist activity at mouse FFA2 receptor expressed in CHO cells assessed as inhibition of forskolin-induced cAMP production. It is filed as functional, cell-based. Put shortly: as §1

Data set [10] relates to 3T3-L1. Nature of the data set: Inhibition of lipolysis in mouse 3T3L1 cells. It is filed as functional, cell-based. The gist of the method: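 Lipolysis measured in 3T3L1 adipocytes across a concentration range of test compound. Sensitivity to pertussis toxin treatment also examined. Means of three experiments.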
Data set [11] deals with Free fatty acid receptor 1 (Homo sapiens) (UniProt O14842). Nature of the data set: Agonist activity at FFA1 receptor up to 30 uM. The class given is functional.
Sequence of Free fatty acid receptor 1 (Homo sapiens) (O14842 whole entry): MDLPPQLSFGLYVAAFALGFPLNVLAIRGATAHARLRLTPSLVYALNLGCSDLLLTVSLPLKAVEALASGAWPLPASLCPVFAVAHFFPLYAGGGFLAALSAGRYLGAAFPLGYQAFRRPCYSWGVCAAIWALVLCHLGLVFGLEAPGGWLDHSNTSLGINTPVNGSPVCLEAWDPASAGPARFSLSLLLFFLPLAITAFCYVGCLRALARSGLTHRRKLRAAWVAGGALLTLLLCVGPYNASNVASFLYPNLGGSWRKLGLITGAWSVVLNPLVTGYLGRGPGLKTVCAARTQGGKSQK
The test system of data set [12] is Mus musculus. Kind of data set: Reduction in plasma free fatty acid level in overnight fasted wild type C57BL/6 mouse at 20 mg/kg, ip after 15 mins. The class given is functional, organism-based. On the set-up: dose 20 mg/kg. The gist of the method: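 Male-unspecified C57BL6 mice, wild type or FFA2 knockout, fasted overnight. Given compound or vehicle (10% dimethyl acetamide, 10% ethanol, 30% propylene glycol, 50% saline) ip at 10 ml/kg. Tail blood sampled before and 15 minutes after injection. Plasma FFA measured by enzymatic kit. Ten animals per group; t test.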

The target in data set [13] is Hydroxycarboxylic acid receptor 2 (Homo sapiens) (UniProt Q8TDS4). Kind of data set: Agonist activity at GPR109A up to 30 uM. It is filed as functional.
Sequence of Hydroxycarboxylic acid receptor 2 (Homo sapiens) (Q8TDS4 whole entry): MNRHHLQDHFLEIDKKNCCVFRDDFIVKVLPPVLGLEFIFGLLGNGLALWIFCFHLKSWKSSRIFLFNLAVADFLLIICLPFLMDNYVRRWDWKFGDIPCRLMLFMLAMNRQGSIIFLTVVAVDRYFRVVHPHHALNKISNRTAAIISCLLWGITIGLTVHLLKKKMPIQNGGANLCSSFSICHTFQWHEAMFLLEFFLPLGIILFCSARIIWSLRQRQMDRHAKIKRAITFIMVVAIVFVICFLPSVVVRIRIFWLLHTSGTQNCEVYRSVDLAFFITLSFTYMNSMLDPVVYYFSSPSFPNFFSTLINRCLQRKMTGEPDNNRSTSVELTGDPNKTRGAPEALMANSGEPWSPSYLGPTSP
Data set [14] addresses C-C chemokine receptor type 2 (Homo sapiens) (UniProt P41597). Kind of data set: Agonist activity at CCR2 up to 30 uM. It is filed as functional.
Data set [15] addresses T3, C-X-C chemokine receptor type 3 (Homo sapiens) (UniProt P49682).
T3 sequence (whole entry): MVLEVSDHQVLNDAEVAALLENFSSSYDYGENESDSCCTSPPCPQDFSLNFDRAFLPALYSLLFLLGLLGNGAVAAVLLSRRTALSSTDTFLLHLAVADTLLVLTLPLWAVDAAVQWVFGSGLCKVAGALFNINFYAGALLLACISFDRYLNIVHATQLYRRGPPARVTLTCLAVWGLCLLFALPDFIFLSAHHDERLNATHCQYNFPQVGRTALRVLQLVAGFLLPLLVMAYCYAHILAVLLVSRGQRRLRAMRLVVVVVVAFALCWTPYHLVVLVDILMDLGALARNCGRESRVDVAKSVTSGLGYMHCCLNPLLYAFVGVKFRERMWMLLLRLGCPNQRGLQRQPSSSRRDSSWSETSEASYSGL
Nature of the data set: Agonist activity at CXCR3 up to 30 uM. The class given is functional.

Data set [16] deals with T4, C-C chemokine receptor type 7 (Homo sapiens) (UniProt P32248).
T4 sequence (whole entry): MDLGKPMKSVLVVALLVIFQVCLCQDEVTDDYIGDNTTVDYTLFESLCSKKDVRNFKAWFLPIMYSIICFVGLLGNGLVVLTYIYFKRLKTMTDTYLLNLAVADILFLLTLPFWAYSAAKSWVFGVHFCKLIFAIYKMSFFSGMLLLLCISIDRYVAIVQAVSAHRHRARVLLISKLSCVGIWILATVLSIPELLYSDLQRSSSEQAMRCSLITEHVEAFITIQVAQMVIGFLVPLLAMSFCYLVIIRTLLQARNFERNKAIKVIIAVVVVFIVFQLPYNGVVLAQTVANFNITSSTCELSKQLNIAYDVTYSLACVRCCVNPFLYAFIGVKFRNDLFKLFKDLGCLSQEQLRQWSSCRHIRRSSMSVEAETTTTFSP
Kind of data set: Agonist activity at CCR7 up to 30 uM. It is filed as functional.

Data set [17] has as its target Growth hormone secretagogue receptor type 1 (Homo sapiens) (UniProt Q92847). Kind of data set: Agonist activity at GHSR up to 30 uM. It is filed as functional.
The target of data set [18] is T5, Endothelin receptor type B (Homo sapiens) (UniProt P24530).
T5 sequence (whole entry): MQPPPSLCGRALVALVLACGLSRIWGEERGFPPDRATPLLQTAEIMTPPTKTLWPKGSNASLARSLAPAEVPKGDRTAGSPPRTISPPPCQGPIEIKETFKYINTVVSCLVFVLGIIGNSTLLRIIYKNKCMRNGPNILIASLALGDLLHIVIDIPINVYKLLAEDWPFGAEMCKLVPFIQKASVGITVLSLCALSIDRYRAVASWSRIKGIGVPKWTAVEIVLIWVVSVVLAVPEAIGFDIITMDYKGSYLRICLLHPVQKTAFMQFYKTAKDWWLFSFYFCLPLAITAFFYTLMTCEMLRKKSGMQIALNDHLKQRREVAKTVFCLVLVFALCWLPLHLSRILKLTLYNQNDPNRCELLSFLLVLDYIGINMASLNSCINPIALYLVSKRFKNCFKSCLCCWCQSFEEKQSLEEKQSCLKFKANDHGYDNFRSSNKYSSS
Kind of data set: Agonist activity at ETBR up to 30 uM. It is filed as functional.

Sequence of C-C chemokine receptor type 2 (Homo sapiens) (P41597 whole entry, looked up): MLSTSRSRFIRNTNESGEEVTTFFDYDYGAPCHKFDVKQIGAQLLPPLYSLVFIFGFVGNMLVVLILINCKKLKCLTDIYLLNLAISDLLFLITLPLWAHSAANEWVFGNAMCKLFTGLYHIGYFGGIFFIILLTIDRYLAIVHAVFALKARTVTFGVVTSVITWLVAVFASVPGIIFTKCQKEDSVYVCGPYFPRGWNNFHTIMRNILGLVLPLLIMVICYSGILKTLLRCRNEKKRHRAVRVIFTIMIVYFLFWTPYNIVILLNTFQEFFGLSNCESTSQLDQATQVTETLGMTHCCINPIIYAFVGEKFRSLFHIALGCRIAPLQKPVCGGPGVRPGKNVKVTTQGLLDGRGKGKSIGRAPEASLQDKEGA
Sequence of Growth hormone secretagogue receptor type 1 (Homo sapiens) (Q92847 whole entry): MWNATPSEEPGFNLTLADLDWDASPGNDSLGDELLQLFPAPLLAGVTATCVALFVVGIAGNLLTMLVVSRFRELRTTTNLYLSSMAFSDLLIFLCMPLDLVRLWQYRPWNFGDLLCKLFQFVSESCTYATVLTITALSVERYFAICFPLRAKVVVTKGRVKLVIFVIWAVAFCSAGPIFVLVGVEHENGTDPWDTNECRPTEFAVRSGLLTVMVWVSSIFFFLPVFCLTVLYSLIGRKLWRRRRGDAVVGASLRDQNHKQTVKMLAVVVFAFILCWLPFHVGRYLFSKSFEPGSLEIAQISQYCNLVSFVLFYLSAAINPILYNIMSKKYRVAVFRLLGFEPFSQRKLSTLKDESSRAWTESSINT

Consider `CC(C)[C@H](C(=O)Nc1ncc(F)s1)c1ccc(Cl)cc1`, for which, in [1], the half-inhibitory concentration (IC50) is 500 nM. The same compound registered a CL in [2] of 43.3 mL/min/kg. For the same compound, the exposure (AUC) in data set [3] stood at 194 ng·h/mL; in [6] it was 62000 ng·h/mL. The MRT in data set [4] was determined as 228 min; in data set [7] it was 55.8 min. Besides, the maximum concentration (Cmax) in data set [5] amounted to 83 ng/mL. The time to peak (Tmax) in data set [8] was determined as 19.8 min. Moreover, the Activity in data set [9] amounted to 0.7 µM. Further, in data set [10], the inhibition result is “Dose-dependent effect”. Moreover, the outcome in [11], in data set [13], in data set [14], in [15], in data set [16] and in [17] was inactive. In [18], the result was inactive. Besides, the result in data set [12] was Active.

The term IC50 denotes the concentration needed to halve the response being measured. What is called AUC is concentration integrated over time. A lower AUC goes with less exposure. Broadly, the MRT is a mean duration of stay, worked out from the concentration-time curve. Usually Cmax stands for the highest concentration seen after dosing. One may read the Tmax as the time from dosing to the highest level.
